{"source": "ChEMBL document CHEMBL1123436", "about": "“Comparative toxicities and analgesic activities of three monomethylated analogues of acetaminophen” (J Med Chem, 1986)", "key": {"[1]": {"system": "Mus musculus", "test": "(§1) Hepatotoxicity in Swiss-Webster Mice Caused by compound at 1000 mg/kg (i.p.) (pipernonyl butoxide pretreated animals)dose", "type": "functional", "conditions": "route intraperitoneal", "outline": "(§2)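 Male Swiss-Webster mice (20 g), groups of 10. Piperonyl butoxide (neat, single 1360 mg/kg ip dose) was given 30 min before drug, then drug ip in saline. At 24 h: survivors counted, plasma ALT measured, and H&E liver sections scored for necrosis in survivors. Values are means ± SE.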"}, "[2]": {"test": "Hepatotoxicity in Swiss-Webster Mice Caused by compound at 1000 mg/kg (i.p.) (cobaltous chloride pretreated animals)dose; 9/10", "type": "functional, Mus musculus", "conditions": "route intraperitoneal", "outline": "(§3)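 Male Swiss-Webster mice (20 g), groups of 10. Cobaltous chloride (30 mg/kg ip) was given 48, 36, 24 and 12 h before drug, then drug ip in saline. At 24 h: survivors counted, plasma ALT measured, and H&E liver sections scored for necrosis in survivors. Values are means ± SE.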"}, "[3]": {"test": "Hepatotoxicity in Swiss-Webster Mice Caused by compound at 1000 mg/kg (i.p.) (phenobarbital pretreated animals)dose; 5/10", "type": "functional, Mus musculus", "conditions": "route intraperitoneal", "outline": "(§4)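 Male Swiss-Webster mice (20 g), groups of 10. Sodium phenobarbital (80 mg/kg ip) was given 72, 60, 48 and 24 h before drug, then drug ip in saline. At 24 h: survivors counted, plasma ALT measured, and H&E liver sections scored for necrosis in survivors. Values are means ± SE.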"}, "[4]": {"species": "Mus musculus", "test": "Analgesic activity determined in mice using the Bradykinin-induced Writhing test", "type": "functional", "outline": "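Male CD1 mice (15–20 g), test drug given orally 15 min before bradykinin ip (4 μg in 0.2 mL sterile water), then a second bradykinin injection (0.2 μg/0.1 mL) 15 min later. Writhing was scored over the next 10 min, with control groups of 10 mice. ED50 was derived by log-probit analysis from at least five doses, with 95% limits.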"}, "[5]": {"system": "Mus musculus", "test": "as §1", "type": "functional, organism-based", "parameters": "dose 1000 mg/kg", "outline": "as §2"}, "[6]": {"system": "Mus musculus", "test": "Hepatotoxicity in Swiss-Webster Mice Caused by compound at 1000 mg/kg (i.p.) (pipernonyl butoxide pretreated animals)dose; 10/10", "type": "functional", "conditions": "route intraperitoneal", "outline": "as §2"}, "[7]": {"system": "Mus musculus", "test": "(§5) Hepatotoxicity in Swiss-Webster Mice Caused by compound at 1000 mg/kg (i.p.) dose", "type": "functional", "conditions": "route intraperitoneal", "outline": "(§6)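 Male Swiss-Webster mice (20 g), groups of 10, were given a single ip dose of drug in saline with no pretreatment. Survivors were decapitated at 24 h and counted. Plasma ALT was measured, and liver sections (formalin-fixed, paraffin, H&E) were scored for necrosis severity in survivors. Values are means ± SE.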"}, "[8]": {"system": "Mus musculus", "test": "(§7) Hepatotoxicity in Swiss-Webster Mice Caused by compound at 750 mg/kg (i.p.) dose", "type": "functional", "conditions": "route intraperitoneal", "outline": "as §6"}, "[9]": {"system": "Mus musculus", "test": "as §5", "type": "functional, organism-based", "parameters": "dose 1000 mg/kg", "outline": "as §6"}, "[10]": {"system": "Mus musculus", "test": "Hepatotoxicity in Swiss-Webster Mice Caused by compound at 750 mg/kg (i.p.) dose; 10/10", "type": "functional", "conditions": "route intraperitoneal", "outline": "as §6"}, "[11]": {"system": "Mus musculus", "test": "Hepatotoxicity in Swiss-Webster Mice Caused by compound at 1000 mg/kg (i.p.) (cobaltous chloride pretreated animals)dose", "type": "functional, organism-based", "parameters": "dose 1000 mg/kg", "outline": "as §3"}, "[12]": {"system": "Mus musculus", "test": "as §7", "type": "functional, organism-based", "parameters": "dose 750 mg/kg", "outline": "as §6"}, "[13]": {"test": "(§8) Hepatotoxicity in Swiss-Webster Mice Caused by compound at 1000 mg/kg (i.p.) (phenobarbital pretreated animals)dose", "type": "functional, Mus musculus", "conditions": "route intraperitoneal", "outline": "as §4"}, "[14]": {"system": "Mus musculus", "test": "Hepatotoxicity in Swiss-Webster Mice Caused by compound at 1000 mg/kg (i.p.) dose; 8/10", "type": "functional", "conditions": "route intraperitoneal", "outline": "as §6"}, "[15]": {"system": "Mus musculus", "test": "as §8", "type": "functional, organism-based", "parameters": "dose 1000 mg/kg", "outline": "as §4"}}}
{"smiles": "CC(=O)Nc1ccc(O)cc1C", "values": [{"measurement": "Hepatic necrosis in survivors", "setting": "[1]", "result": 0}, {"measurement": "Survivors at 24 h", "setting": "[2]", "result": 9}, {"measurement": "Survivors at 24 h", "setting": "[3]", "result": 5}, {"measurement": "ED50", "setting": "[4]", "result": 177, "unit": "mg/kg"}, {"measurement": "Plasma ALT at 24 h", "setting": "[5]", "result": 75, "unit": "mU ml-1"}, {"measurement": "Survivors at 24 h", "setting": "[6]", "result": 10}, {"measurement": "Hepatic necrosis in survivors", "setting": "[7]", "result": 1.75}, {"measurement": "Hepatic necrosis in survivors", "setting": "[8]", "result": 0.8}, {"measurement": "Plasma ALT at 24 h", "setting": "[9]", "result": 2110, "unit": "mU ml-1"}, {"measurement": "Survivors at 24 h", "setting": "[10]", "result": 10}, {"measurement": "Plasma ALT at 24 h", "setting": "[11]", "result": 40, "unit": "mU ml-1"}, {"measurement": "Plasma ALT at 24 h", "setting": "[12]", "result": 690, "unit": "mU ml-1"}, {"measurement": "Hepatic necrosis in survivors", "setting": "[13]", "result": 3.4}, {"measurement": "Survivors at 24 h", "setting": "[14]", "result": 8}, {"measurement": "Plasma ALT at 24 h", "setting": "[15]", "result": 3920, "unit": "mU ml-1"}]}
